Data: ChEMBL document CHEMBL1125389, “Synthesis and use of 3-amino-4-phenyl-2-piperidones and 4-amino-2-benzazepin-3-ones as conformationally restricted phenylalanine isosteres in renin inhibitors” (J Med Chem, 1992)

target: T1, Renin (Homo sapiens, UniProt P00797); experiment: Compound was evaluated for the inhibition of human plasma renin at pH 7.4; format: cell-free
T1 sequence (P00797 whole entry): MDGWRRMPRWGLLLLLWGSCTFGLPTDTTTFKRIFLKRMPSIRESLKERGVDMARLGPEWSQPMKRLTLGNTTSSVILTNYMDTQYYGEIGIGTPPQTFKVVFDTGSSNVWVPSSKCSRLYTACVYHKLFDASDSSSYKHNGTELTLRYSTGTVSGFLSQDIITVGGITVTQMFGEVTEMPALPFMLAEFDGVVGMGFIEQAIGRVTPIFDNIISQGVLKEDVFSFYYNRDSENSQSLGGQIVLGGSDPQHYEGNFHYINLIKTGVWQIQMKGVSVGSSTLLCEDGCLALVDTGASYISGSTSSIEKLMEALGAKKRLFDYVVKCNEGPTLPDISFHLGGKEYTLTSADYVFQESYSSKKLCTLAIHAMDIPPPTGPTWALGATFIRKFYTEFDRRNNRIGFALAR
Summary of the method: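 Human plasma renin activity measured by radioimmunoassay of generated angiotensin I, run in phosphate buffer at pH 7.4 and 37 °C. IC50 is the mean of three determinations.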

| Compound | IC50 |
| --- | --- |
| CCCCNC(=O)[C@@H](C[C@H](O)[C@H](CC1CCCCC1)NC(=O)[C@H](CCCC)NC(=O)C(Cc1ccccc1)NC(=O)OC(C)(C)C)C(C)C (stereo not given in full) | 2.1 nM |
| CCCCNC(=O)[C@@H](C[C@H](O)[C@H](CC1CCCCC1)NC(=O)[C@H](CCCC)N1Cc2ccccc2C[C@H](N2C(=O)c3ccccc3C2=O)C1=O)C(C)C | > 20000 nM |
| CCCCNC(=O)[C@@H](C[C@H](O)[C@H](CC1CCCCC1)NC(=O)[C@H](CCCC)NC(=O)C(Cc1ccccc1)N1C(=O)c2ccccc2C1=O)C(C)C (stereo not given in full) | 87 nM |
| CCCCNC(=O)[C@@H](C[C@H](O)[C@H](CC1CCCCC1)NC(=O)[C@H](CCCC)N1Cc2ccccc2C[C@H](NC(C)=O)C1=O)C(C)C | 210 nM |
| CCCCNC(=O)[C@@H](C[C@H](O)[C@H](CC1CCCCC1)NC(=O)[C@H](CCCC)N1Cc2ccccc2C[C@H](NC(=O)OC(C)(C)C)C1=O)C(C)C | 1730 nM |
| CCCCNC(=O)[C@@H](C[C@H](O)[C@H](CC1CCCCC1)NC(=O)[C@H](CCCC)N1Cc2ccccc2C[C@H](N)C1=O)C(C)C | 2040 nM |
| CCCCNC(=O)[C@@H](C[C@H](O)[C@H](CC1CCCCC1)NC(=O)[C@H](CCCC)NC(=O)C(Cc1ccccc1)NC(C)=O)C(C)C (stereo not given in full) | 0.84 nM |
| CCCCNC(=O)[C@@H](C[C@H](O)[C@H](CC1CCCCC1)NC(=O)[C@H](CCCC)N1CC[C@H](c2ccccc2)[C@H](NC(C)=O)C1=O)C(C)C | 21 nM |
| CCCCNC(=O)[C@@H](C[C@H](O)[C@H](CC1CCCCC1)NC(=O)[C@H](CCCC)N1CC[C@H](c2ccccc2)[C@H](NC(=O)OC(C)(C)C)C1=O)C(C)C | 134 nM |
| CCCCNC(=O)[C@@H](C[C@H](O)[C@H](CC1CCCCC1)NC(=O)[C@H](CCCC)N1CC[C@@H](c2ccccc2)[C@H](NC(=O)OC(C)(C)C)C1=O)C(C)C | 5910 nM |
